KCNK9 inh: inhibitors of human KCNK9 two-pore domain potassium channel; AID 488922; actives 1.2% (n = 310,000); B-score at 10 µM; Q9NPC2; HEK293 KCNK9, FluxOR thallium flux fluorescence; hits give low values;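 active means ratio B-score over 3 SD below the library mean, with starting fluorescence within 5 SD of its mean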;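 further: negative B-score means less thallium flux so channel inhibition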
Target sequence (Q9NPC2 whole entry, looked up, the tested form may be a part): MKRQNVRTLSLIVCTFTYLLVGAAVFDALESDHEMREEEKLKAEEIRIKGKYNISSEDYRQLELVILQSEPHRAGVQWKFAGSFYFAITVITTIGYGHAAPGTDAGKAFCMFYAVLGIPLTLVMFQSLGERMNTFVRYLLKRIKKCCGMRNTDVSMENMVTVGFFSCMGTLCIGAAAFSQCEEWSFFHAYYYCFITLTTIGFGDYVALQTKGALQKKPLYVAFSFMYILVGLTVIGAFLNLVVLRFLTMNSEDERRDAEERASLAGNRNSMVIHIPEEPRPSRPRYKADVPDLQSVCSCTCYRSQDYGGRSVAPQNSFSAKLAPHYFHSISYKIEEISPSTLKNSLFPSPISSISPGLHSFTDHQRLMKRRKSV
KCNQ1 pot: potentiators or activators of human KCNQ1 potassium channel | B-score at 10 µM | CHO-K1 KCNQ1, thallium flux FluxOR fluorescence; hits give high values | actives 0.35% (n = 310,000);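 active means fluorescence ratio B-score, a plate-corrected score, at least three library SD, with initial intensity B-score within 5 SD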
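Doses: Single concentration per compound, DMSO matched to controls | Test system: KCNQ1-transfected CHO-K1 cells | Timing: 90 min dye loading and 20 min compound exposure, both at room temperature | Measured by: Kinetic FluxOR thallium fluorescence, 10-s 1-Hz baseline, 110-s post-stimulus read | Medium: Assay buffer with matched DMSO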
KCNK3 inh: human KCNK3 channel inhibition, primary screen; CHO-KCNK3 thallium flux, FluxOR fluorescence; hits give low values; B-score at 10 µM; actives 0.84% (n = 340,000); AID 602410;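 active means B-score under library mean minus 4 SD, starting fluorescence ratio at most library mean plus 5 SD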;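 further: more negative B-score means stronger inhibition of thallium flux through KCNK3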
hERG rescue: shields human hERG channel from block by proarrhythmic agents. actives 0.51% (n = 310,000). Q12809. activation (rescue from dofetilide block), less the hit threshold, % at 10 µM. AID 1511. CHO-hERG, FluxOR thallium flux, dofetilide IC70 present;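 active means activation above the mean of controls blocked by dofetilide plus 5 SD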;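 further: thallium influx through hERG after potassium depolarization seen as dye fluorescence rise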
KCNQ1 block: human KCNQ1 channel inhibition | P51787 | CHO-K1 KCNQ1, FluxOR thallium flux fluorescence; hits give high values | B-score at 10 µM | actives 1.3% (n = 310,000);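 active means compounds whose thallium flux B-score, printed positive for inhibition, exceeds three library SD while starting fluorescence stays within three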;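 further: channel opened by potassium depolarization with thallium stimulus after 20 min compound exposure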
KCNQ1 block val: confirmation of human KCNQ1 potassium channel inhibitors; shares compounds with KCNQ1 block; KCNQ1 cell line, FluxOR thallium flux fluorescence; inhibition, % at 10 µM; actives 93% (n = 1,600); AID 588353;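 active means primary screen active, with duplicate mean exceeding buffer control mean plus 3 SD of buffer wells, cut at about 28% in these data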;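 further: 0% = buffer control ratio and 100% = XE991 inhibitor control ratio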
CHO Tl flux: KCNQ1 inhibitor counter-screen hit in parental CHO cells; parental CHO-K1, FluxOR thallium flux fluorescence ratio; hits give low values; zero means no signal rise above baseline; AID 588366; actives 21% (n = 1,600); fluorescence ratio (Tl flux) at 10 µM; shares compounds with KCNQ1 block;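 active means mean of duplicate thallium-flux fluorescence ratios in parental host cells more than 5 SD below the buffer control mean, cut at about 0.38 in these data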;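 further: ratio is peak minus minimum fluorescence divided by baseline fluorescence; actives read low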
KCNQ1 APC inh: confirmation of human KCNQ1 potassium channel inhibitors by electrophysiology; shares compounds with KCNQ1 block; KCNQ1-CHO cells, automated patch clamp current; calls only at 10 µM; actives 20% (n = 490);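 active means KCNQ1 current drop exceeding 3 SD of negative control wells, seen in both duplicate runs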;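 further: steady state current during a 2 s step from -80 to +40 mV; negative values mean current inhibition and positive values mean potentiation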
KCNQ2 inh: selectivity of KCNQ1 inhibitors: inhibition of rat KCNQ2 channel; shares compounds with KCNQ1 block; KCNQ2 cells, FluxOR thallium flux fluorescence; inhibition, % at 10 µM; actives 71% (n = 1,600); AID 651746;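 active means mean percent inhibition of the KCNQ2 thallium signal more than 5 SD above the buffer-only control wells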;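 further: KCNQ2 expressed in CHO cells; 0% = buffer control wells and 100% = XE-991 inhibitor control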
KCNQ1-KCNE1 inh: selectivity of KCNQ1 inhibitors: inhibition of human KCNQ1/KCNE1 channel; shares compounds with KCNQ1 block; KCNQ1/KCNE1 cells, FluxOR thallium flux fluorescence; inhibition, % at 10 µM; actives 77% (n = 1,600);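 active means mean percent inhibition of duplicate wells above the buffer-only control mean plus 3 SD of those controls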;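 further: 0% = buffer only wells and 100% = XE-991 inhibitor control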
KCNK9 block conf: human KCNK9 inhibitor confirmation; shares compounds with KCNK9 inh; HEK293 KCNK9 cells, FluxOR thallium flux fluorescence; inhibition, % at 10 µM; actives 43% (n = 4,900); AID 492992;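 active means thallium signal inhibited by more than 5 SD of the compound-free buffer control wells, on both duplicate plates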;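 further: 0% = assay buffer control wells without compound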
Kir21 sel: mouse Kir2.1 off-target activity of KCNK9 modulators; AID 492993; Kir2.1 cells, FluxOR thallium flux fluorescence; inhibition, % at 10 µM; actives 4% (n = 4,900); shares compounds with KCNK9 inh;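 active means thallium signal drop more than 5 SD beyond the mean of the no-compound control wells, seen in both duplicate plates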;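 further: signal is fluorescence rise after thallium addition divided by baseline fluorescence; plate controls were assay buffer only for no effect and full block by chlorpromazine control for full effect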
HEK293 Tl ctr: second counter-screen for KCNK9 modulators: effect in non-induced cells; shares compounds with KCNK9 inh; non-induced KCNK9-HEK293, FluxOR thallium flux; inhibition, % at 10 µM; actives 40% (n = 4,900);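 active means thallium signal drop beyond 5 SD of the untreated control mean, on both duplicate plates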;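 further: plate controls were buffer only IC0 wells for no effect and SID17386958 at its maximal inhibitory level for full effect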
* = called active by the depositor; i = inactive; . = no result given; + = active, no number. Shown are actives, neighbours in structure and some others; about 3.1% of the full set was active somewhere.

SMILES | KCNK9 inh | KCNQ1 pot | KCNK3 inh | hERG rescue | KCNQ1 block | KCNQ1 block val | CHO Tl flux | KCNQ2 inh | KCNQ1-KCNE1 inh | KCNK9 block conf | Kir21 sel | HEK293 Tl ctr | others
CC1(C)Cc2c(C#N)c(N3CCN(C(=O)c4ccccc4)CC3)nc(Cc3ccccc3)c2CO1 | i | i | i | -9 | 10* | 106* | 0.4 | 111%* | 128%* | i | i | i | KCNQ1 APC inh=i
O=C(/C=C/c1cccs1)NC(=S)Nc1ccc(S(=O)(=O)Nc2ccccc2C(F)(F)F)cc1 | i | i | i | -10 | i | . | . | . | . | i | i | i
Cc1ccc(NC(=O)C(OC(=O)c2cc(C)oc2C)c2ccccc2)cc1 (stereo not given) | i | i | i | -5 | i | . | . | . | . | . | . | .
Oc1c(Br)cc(Br)c(/C=N/n2c(-c3ccccc3)n[nH]c2=S)c1Br | i | i | i | -6 | 7* | 83* | 0.45 | i | i | i | i | i
N#CCC(=O)Nc1ccc(C(=O)OCC(=O)Nc2ccccc2Sc2ccccc2)cc1 | -9.1* | i | i | -5 | 6* | 99* | 0.43 | 91%* | 153%* | 50%* | i | 34%* | KCNQ1 APC inh=+
CCOc1ccc2[nH]c3c(=O)n(CCC4=CCCCC4)cnc3c2c1 | i | i | i | -10 | i | . | . | . | . | i | i | i
O=C(c1ccc(Cl)c(Cl)c1)N(Cc1ccco1)c1ccc(O)cc1 | -11* | i | i | -13 | 7* | 84* | 0.4 | 106%* | 118%* | 40%* | 32%* | 42%*
O=C1c2ccccc2C(=O)N1Cc1nc(-c2ccccc2)no1 | i | i | i | -8 | i | . | . | . | . | i | i | i
CCN(CC)c1ccc(C=Nc2ccccc2C)c(O)c1 | i | i | i | -9 | i | . | . | . | . | . | . | .
CCOC(=O)c1sc2nc(CC(=O)OC)nc(N3CCN(c4ccccn4)CC3)c2c1C | i | i | i | -8 | 8* | 112* | 0.41 | 110%* | 140%* | i | i | i | KCNQ1 APC inh=i
COc1ccc(CN2CCCC(C(=O)c3ccc(Cl)cc3)C2)cc1Cn1cccn1 (stereo not given) | i | i | i | -23 | i | . | . | . | . | i | i | i
N#C/C(=C/c1ccc(N2CCOCC2)o1)c1ccc(Br)cc1 | -12* | i | i | -25 | 16* | 167* | 0.26* | i | + | 71%* | 36%* | 70%*
CC(=O)n1c2c(c3ccccc31)OC(N)=C(C#N)C2c1ccc(C(C)C)cc1 (stereo not given) | -9.2* | i | i | -9 | 8* | 114* | 0.38 | 101%* | 154%* | 33%* | i | 38%* | KCNQ1 APC inh=i
COc1cccc(CN(C)C(=O)c2ccc(Oc3ccccc3)cc2)c1OC | i | i | i | -10 | i | . | . | . | . | i | i | i
COc1ccc(-c2cc(C(F)(F)F)nc(N)n2)cc1 | i | i | i | -10 | i | . | . | . | . | . | . | .
Cc1nn(CC(=O)NCc2ccc(-n3cccn3)cc2)c(C)c1[N+](=O)[O-] | i | i | i | -2 | i | . | . | . | . | . | . | .
CCN1C(c2ccccc2)C(C)C(=O)C(C)C1c1ccccc1 (stereo not given) | i | i | i | -11 | 8* | 120* | 0.42 | 89%* | 128%* | i | i | i | KCNQ1 APC inh=i
O=[N+]([O-])c1ccc(C2CCCC/C2=N/OCc2ccc(F)cc2)c([N+](=O)[O-])c1 (stereo not given) | -8.2* | i | i | -14 | i | . | . | . | . | 76%* | i | 32%*
CCCc1nc(SCC(=O)N2CCC(Cc3ccccc3)CC2)c2c(=O)n(C)c(=O)n(C)c2n1 | i | i | i | -34 | 6* | 98* | 0.41 | i | i | i | i | i
Cc1ccc(C)c(N2CCN(C(=O)C(Cc3ccccc3)n3cccc3)CC2)c1 (stereo not given) | -13* | i | i | -13 | 14* | 116* | 0.36* | 103%* | 166%* | 58%* | i | 40%*
COc1ccc(N2CCN(c3cc(C)c4ccc(C)cc4n3)CC2)cc1 | i | i | i | -14 | i | . | . | . | . | . | . | .
CCCCCCCCn1c(N2CCN(c3cccc(Cl)c3)CC2)nc2c1c(=O)[nH]c(=O)n2C | i | i | i | -10 | i | . | . | . | . | . | . | .
Cc1ccc(S(=O)(=O)Oc2ccc(/C=N/NC(=O)c3nn(C)cc3[N+](=O)[O-])cc2)cc1 | i | i | i | -3 | i | . | . | . | . | . | . | .
Cc1nn(Cc2ccccc2Cl)c(C)c1NC(=O)c1ccn(C)n1 | i | i | i | -2 | i | . | . | . | . | . | . | .
Cc1cc(C)n(Cc2ccc(Cl)cc2Cl)c(=O)c1S(=O)(=O)c1ccccc1 | -12* | i | i | -15 | 8* | 81* | 0.46 | 81%* | 102%* | 56%* | i | 42%*
CC1CCCCN1CCCNC(=O)C1CCCN(c2ncnc3c2nc2n3CCCCC2)C1 (stereo not given) | i | i | i | -7 | i | . | . | . | . | . | . | .
